Screening results: PubChem, Broad Institute
CAL PDZ FP-1 = CAL PDZ peptide-binding inhibitors, primary screen, biochemical, fluorescence polarization, Cer-tagged CAL PDZ, HTS; inhibition, % at 20 µM; purified CAL PDZ, TMR-peptide fluorescence polarization, 1 h; Golgi-associated PDZ and coiled-coil motif-containing protein (Homo sapiens), Q9HD26; 330,000 tested, 0.02% active;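 active means highest replicate inhibition of at least 40%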
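material = purified tagged CAL PDZ domain construct (CerCALP) | compound dosing = 20 µM, one dose | times = 1 h at RT | measured by = fluorescence polarization from S- and P-plane intensities, G-factor corrected | read-out = inhibition from polarization loss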
ARNT TACC3 PPI = disruptors of ARNT/TACC3 protein interaction, primary screen, biochemical, AlphaScreen, single concentration | Transforming acidic coiled-coil-containing protein 3 (Homo sapiens), Q9Y6A5 | AlphaScreen His-ARNT PAS-B/GST-TACC3 binding, luminescence; TACC3 fragment carries E629A point mutation | inhibition, % at 9.99 µM | 390,000 tested, 0.66% active;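 active means mean inhibition of replicates at least 50% and at least half of replicates each reaching 50%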
PGC1a acetyl inh = inhibitors of PGC1a acetylation signal, primary screen, cell-based, U2OS, AlphaScreen, inhibitor mode. 350,000 tested, 0.17% active. AlphaScreen anti-acetyl-lysine; with virally co-expressed GCN5 acetyltransferase. inhibition, % at 15.6 µM;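 active means every replicate shows inhibition of at least 40%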
F508del corr = F508del CFTR correction, initial screen, CFBE line, single point; CFBE cells, YFP halide quenching; stimulated with forskolin plus potentiator P3; % fluorescence drop versus neutral controls; activity (quench increase), % at 7.58 µM; 350,000 tested, 0.36% active; AID 720511, 2013;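 active means mean added fluorescence quench of at least 8% versus neutral control, with both replicates also reaching 8%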;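 further: cells transiently co-express mutant CFTR-F508del with the halide-sensitive YFP; corrector assay measuring rescue of mutant channel to the surface after 24 h compound exposure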
CAL PDZ FP-2 = untagged CAL PDZ binding inhibitors, primary screen, biochemical, fluorescence polarization, HTS. Golgi-associated PDZ and coiled-coil motif-containing protein (Homo sapiens), Q9HD26. purified CAL PDZ, TMR-peptide fluorescence polarization, 1 h. inhibition, % at 24.9 µM. 300,000 tested, 0.92% active. AID 602252, 2012;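 active means mean inhibition of at least 30% with at least half of replicates also reaching 30%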
miR122 inh = miR-122 Renilla sensor signal increase in Huh7, primary screen, miR-122 inhibitor project, cell-based, single point, plate reader | Huh7 miR-122 Renilla luciferase sensor, 48 h; neutral wells = 0, positive control = 100 | activation (reporter increase), % at 12.5 µM | 340,000 tested, 0.3% active | AID 602342, 2012;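 active means mean replicate activation score at least 90 and every replicate individually at or above 90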;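 further: higher luciferase means less miR-122 activity so hits act as miR-122 inhibitors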
A number is an active result; 0 = inactive; - = no result shown; + = active, no number; ! = not active in a repeat; [ ] = dose if it differs, or a comment. Rows were chosen to be rich in hits. Some 1.7% of all compounds tested hit in one or more screens of this group.

SMILES	CAL PDZ FP-1	ARNT TACC3 PPI	PGC1a acetyl inh	F508del corr	CAL PDZ FP-2	miR122 inh
COc1cc(/C=C2\SC(=S)N(CC(=O)O)C2=O)ccc1OC(=O)c1ccco1	0	-	-	0	0	0
CSc1ncc(CN2CCN(C3CCCC3)C(CCO)C2)cn1 (stereo unspecified)	0	0	0	0	31	0
O=C(NNC(=O)c1cccc(C(F)(F)F)c1)c1ccc(-n2cnnn2)cc1	0	0	0	0	92.2	0
COc1ccccc1S(=O)(=O)N[C@H]1CC[C@@H](CCNC(=O)C2CC2)O[C@@H]1CO	-	0	0	0	-	-
COc1ccc(CCNC(=O)c2cc3c(F)cccc3s2)cc1OC	0	0	-	0	70	0
CCCOc1ccc(Cc2nn3c(=O)/c(=C/c4ccco4)sc3nc2=O)cc1	0	32	0	-	0	0
COc1cc2[nH]c3c(N4CCN(c5ccc(Cl)cc5)CC4)ncnc3c2cc1OC	0	0	0	-	0	0
CC(C)NC(=O)N(C)C[C@H]1Oc2c(NS(=O)(=O)c3cn(C)cn3)cccc2C(=O)N([C@H](C)CO)C[C@H]1C	-	0	0	0	-	0
CCNC(=O)C[C@@H]1CC[C@@H]2[C@@H](COc3ccc(NC(=O)Nc4cccc(OC)c4)cc3C(=O)N2C)O1	-	0	0	0	-	0
O=C(c1ccccc1)N1CC2(C1)[C@H](c1ccccc1)[C@H](CO)N2CC1CC1	-	-	0	0	-	-
CCOC(=O)c1[nH]c(C)c(C(=O)OCC(=O)NCc2ccc(OC)c(OC)c2)c1C	0	0	0	0	0	0
COCc1nnc(NC(=O)c2ccc(S(=O)(=O)N3CCOCC3)cc2)o1	0	45.2	-	0	0	0
Cc1ccc(S(=O)(=O)N[C@H](C(=O)OCC(=O)NC(=O)C2CCCCC2)C(C)C)cc1	0	0	0	12	154	0
CC(=O)N1CCCCN2[C@H](CO)[C@@H](c3ccc(-c4ccc(C)cc4)cc3)[C@H]2C1	-	0	0	0	-	0
CCOC(=O)OC[C@@H]1[C@@H]2NC(=O)N(C)[C@@]1(COCc1ccc(OC)cc1)Oc1ccccc12	-	-	0	0	-	-
CCOc1ccccc1CNC(=O)CN1C(=O)CSc2ccc(S(=O)(=O)N3CCOCC3)cc21	0	0	0	0	+	0
Cc1c(C)n(CCc2ccccc2)c2ncnc(NCCCO)c12	0	0	-	0	0	-
COC(=O)C[C@H]1C=C[C@H](NS(=O)(=O)c2ccccc2F)[C@H](CO)O1	-	0	0	0	-	0
Cc1ccc(NC2=C(N3CCCCC3)C(=O)c3ccccc3C2=O)cc1	0	0	0	-	0	-
CCC(=O)N(C)C[C@@H]1Oc2cc(C#CC3CC3)ccc2S(=O)(=O)N([C@@H](C)CO)C[C@H]1C	-	0	0	0	-	0
O=c1cc2c(=O)oc3cc(O)c(O)oc3c2c(O)c1O	-	13	0	0	0	-
COc1ccc(CN(C)C[C@H]2Oc3ccc(NC(=O)CCN4CCOCC4)cc3CC(=O)N([C@H](C)CO)C[C@@H]2C)cc1	-	-	0	0	-	-
O=C(Nc1ccc2c(c1)[C@@H]1C[C@@H](CC(=O)N3CCc4ccccc4C3)O[C@H](CO)[C@@H]1O2)c1ccc2c(c1)OCO2	-	0	0	0	-	0
COc1ccc(N2C(=O)CC(NNc3ncc(Cl)cc3Cl)C2=O)cc1 (stereo unspecified)	0	68	0	0	0	-
C/C(=N/NC(=O)c1ccc(C(C)(C)C)cc1)c1ccccn1	0	65	0	0	-	0
SMILES	CAL PDZ FP-1	ARNT TACC3 PPI	PGC1a acetyl inh	F508del corr	CAL PDZ FP-2	miR122 inh
COCCCNC(=S)N/N=C/c1ccccc1O	0	63.6	0	0	0	0
C[C@]12CCC(=O)C[C@@H]1CC[C@@H]1[C@@H]2CC[C@]2(C)[C@@H](C(=O)COC(=O)CCC(=O)O)CC[C@@H]12	0	0	0	0	167!	0
CC(C)C#Cc1cnc2c(c1)C(=O)N([C@H](C)CO)C[C@H](C)[C@H](CN(C)C(=O)c1ccc3c(c1)OCO3)O2	-	0	0	0	-	0
O=C(C[C@H]1CC[C@H]2[C@@H](COC[C@@H](O)CN2C(=O)c2ccccc2)O1)NCc1cccc(F)c1	-	0	0	0	-	0
CCCC(=O)Nc1nc(C)c(-c2csc(Nc3ccccc3OC)n2)s1	0	0	-	0	0	0
CC1(C(=O)OCC(=O)Nc2nnc(-c3ccccc3)o2)CC1(Cl)Cl (stereo unspecified)	0	49	-	0	0	-
Cc1ccc(CN2C(=O)C(C)(C)Oc3ccc(C(=O)N4CCCCC4)cc32)cc1	-	0	0	-	0	317.8
COCCn1c(C)c(C)c2c(NCCc3ccccc3)ncnc21	0	0	51	0	0	0
COc1ccc(Cl)cc1N(CC(=O)N1CCCC1)S(=O)(=O)c1ccc(C)cc1	0	0	-	0	-	141
CCNC(=S)N1CCn2c(nc3ccccc32)C1	0	0	0	-	0	0
Cc1cc(C)c(S(=O)(=O)NCCCn2ccnc2)cc1C	0	0	0	0	0	129
CC1=NN(C(C#N)c2ccccc2O)C(C)(C)C1 (stereo unspecified)	0	0	0	0	0	-
COc1cc(/C=N\NC(=O)CC#N)ccc1OC/C=C/c1ccccc1	0	68.7	-	0	0	-
O=C(Nc1ccccc1C(=O)Nc1ccccn1)c1ccc([N+](=O)[O-])cc1	0	0	0	0	43	-
COC(=O)CSC1=C(C#N)C(c2ccc(F)cc2)CC(=O)N1 (stereo unspecified)	0	0	0	0	0	0
CCNC(=O)[C@H]1[C@H](CO)[C@H]2Cn3c(ccc(-c4ccc(F)cc4)c3=O)[C@H]2N1Cc1cc(F)ccc1F	-	0	-	0	-	0
CCC(=O)Nc1ccc2c(c1)OC[C@@H](C)N(C(=O)C1CC1)C[C@H](C)[C@H](OC)CN(C)C2=O	-	-	0	0	-	-
Cc1nc(-c2ccc(NC(=O)Cc3ccccc3)cc2)cs1	-	0	0	0	66	0
C=CCc1ccc(OCCCCN2CC(C)OC(C)C2)c(OC)c1 (stereo unspecified)	0	0	0	-	58.4	0
CN(C)CCCNC(=O)[C@@H]1[C@@H](CO)[C@@H]2Cn3c(ccc(C4=CCCCC4)c3=O)[C@H]1N2Cc1cocn1	-	0	-	0	-	0
